Experiment [1] concerns Radical scavenging activity. Nature of the experiment: Antioxidant activity assessed as DPPH radical scavenging activity after 30 mins by spectrophotometric analysis. Format: functional. A digest of the protocol:
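DPPH radical bleaching followed as loss of absorbance at 517 nm; IC50 derived; mean ± SD, n = 3.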
(DPPH is a stable violet radical that fades when it is reduced.)

Experiment [2] can be described thus: Antioxidant activity assessed as hydroxyl radical scavenging activity after 1 hr by spectrophotometric analysis. The class given is functional.
Another experiment deals with Bacillus cereus. Description: Antibacterial activity against Bacillus cereus after 24 hrs by agar dilution method. The class given is functional. In general terms: Agar dilution tests growth on a series of plates holding different concentrations.
In the next experiment the test system is NIH3T3. Description: Cytotoxicity against mouse NIH/3T3 cells after 48 hrs by SRB assay. The class given is cell-based. The note with it: NIH3T3, 48 h. (The SRB assay estimates cell density from bound dye.)
The test system of experiment [3] is Staphylococcus epidermidis. Nature of the experiment: Antibacterial activity against Staphylococcus albus after 24 hrs by agar dilution method. Format: functional.
For the next experiment, the system named is Escherichia coli. Nature of the experiment: Antibacterial activity against Escherichia coli after 24 hrs by agar dilution method. The class given is functional.
Experiment [4] is described as follows: Antioxidant activity assessed as superoxide radical anion scavenging activity by spectrophotometric analysis. Format: functional.
The subject of the next experiment is Staphylococcus aureus. Nature of the experiment: Antibacterial activity against Staphylococcus aureus after 24 hrs by agar dilution method. Format: functional.
The subject of a further experiment is Pseudomonas aeruginosa. Description: Antibacterial activity against Pseudomonas aeruginosa after 24 hrs by agar dilution method. Format: functional.

By EC50 is commonly meant the concentration that produces a half-maximal response. What is called MBC is the lowest tested concentration that kills the bacteria rather than only halting them. Lower therefore signals greater bactericidal potency. As a reminder, the MIC is the smallest concentration in the dilution series that meets the test's criterion for growth inhibition. One may read the IC50 as the concentration at which inhibition is half-maximal. A higher IC50 goes with weaker potency in that assay.

In brackets after ≈: the same amount, converted by molar mass. Some results are limits rather than exact numbers.

Turning to `Oc1cccc(-c2nc3ccccc3[nH]2)c1`, the EC50 in [1], in experiment [2] and in experiment [4] was above 200 µM in each case. Moreover, the MBC was determined as 200 µM (≈ 42 µg/mL) in the experiment on Bacillus cereus, 100 µM (≈ 21 µg/mL) with Escherichia coli and 0.78 µM (≈ 0.164 µg/mL) in the experiment with Staphylococcus aureus. For the same compound, the MIC against Bacillus cereus is 50 µM (≈ 10.5 µg/mL); in experiment [3], above 200 µM; with Escherichia coli it was 12.5 µM (≈ 2.63 µg/mL); in the experiment on Staphylococcus aureus, 0.39 µM (≈ 0.082 µg/mL); against Pseudomonas aeruginosa it was above 200 µM. This compound also displayed an IC50 with NIH3T3 above 200 µM.
Regarding `COc1ccc2[nH]c(-c3ccccc3O)nc2c1`, the EC50 in [1] was above 200 µM; in experiment [2], 190 µM; in experiment [4] it was 87 µM. For the same compound, the MBC in the experiment with Bacillus cereus and in the experiment on Escherichia coli was above 200 µM throughout. The MIC is 200 µM (≈ 48.1 µg/mL) with Bacillus cereus; above 200 µM in [3]; 100 µM (≈ 24 µg/mL) against Escherichia coli; above 200 µM against Staphylococcus aureus; above 200 µM against Pseudomonas aeruginosa. This compound gave an IC50 in the experiment on NIH3T3 above 200 µM.
Consider `COc1ccc2[nH]c(-c3ccccc3)nc2c1`, for which the EC50 in experiment [1], in [2] and in [4] was above 200 µM each time. Moreover, the MBC amounted to 200 µM (≈ 44.9 µg/mL) against Bacillus cereus and 100 µM (≈ 22.4 µg/mL) against Escherichia coli. For the same compound, the MIC in the experiment on Bacillus cereus is 50 µM (≈ 11.2 µg/mL); in experiment [3] it was above 200 µM; in the experiment with Escherichia coli, 25 µM (≈ 5.61 µg/mL); with Staphylococcus aureus it was above 200 µM; against Pseudomonas aeruginosa, above 200 µM. Besides, in the experiment on NIH3T3, the IC50 is above 200 µM.
Turning to `COc1ccc2[nH]c(-c3ccc(O)cc3)nc2c1`, the EC50 in experiment [1], in experiment [2] and in experiment [4] was above 200 µM in each case. The MBC with Bacillus cereus was 200 µM (≈ 48.1 µg/mL); in the experiment on Escherichia coli, 100 µM (≈ 24 µg/mL); against Staphylococcus aureus it was 200 µM (≈ 48.1 µg/mL). Moreover, the MIC with Bacillus cereus was 50 µM (≈ 12 µg/mL); in [3], above 200 µM; against Escherichia coli, 12.5 µM (≈ 3 µg/mL); with Staphylococcus aureus, 100 µM (≈ 24 µg/mL); against Pseudomonas aeruginosa, above 200 µM. In the experiment with NIH3T3, this compound gave an IC50 above 200 µM.
As to `COc1ccc(-c2nc3cc(OC)ccc3[nH]2)cc1`, the EC50 in experiment [1], in [2] and in [4] was above 200 µM each time. The MBC against Bacillus cereus is 200 µM (≈ 50.9 µg/mL); in [3] it was above 200 µM; in the experiment on Escherichia coli, 100 µM (≈ 25.4 µg/mL); in the experiment on Staphylococcus aureus it was 200 µM (≈ 50.9 µg/mL). Further, the minimal inhibitory concentration (MIC) in the experiment with Bacillus cereus is 50 µM (≈ 12.7 µg/mL); in [3], 100 µM (≈ 25.4 µg/mL); in the experiment on Escherichia coli, 6.25 µM (≈ 1.59 µg/mL); in the experiment with Staphylococcus aureus, 25 µM (≈ 6.36 µg/mL); in the experiment with Pseudomonas aeruginosa, above 200 µM. The IC50 in the experiment on NIH3T3 is above 200 µM.
In the case of `COc1ccc2[nH]c(-c3ccc(O)cc3O)nc2c1`, the concentration giving a half-maximal response (EC50) in experiment [1] is 129 µM; in experiment [2] it was above 200 µM; in [4], 189 µM. Also, the MBC in the experiment on Bacillus cereus was found to be 100 µM (≈ 25.6 µg/mL); in experiment [3] it was 200 µM (≈ 51.3 µg/mL); against Escherichia coli, 100 µM (≈ 25.6 µg/mL); against Staphylococcus aureus it was 100 µM (≈ 25.6 µg/mL). Moreover, the MIC is 50 µM (≈ 12.8 µg/mL) in the experiment with Bacillus cereus; 100 µM (≈ 25.6 µg/mL) in experiment [3]; 6.25 µM (≈ 1.6 µg/mL) against Escherichia coli; 50 µM (≈ 12.8 µg/mL) with Staphylococcus aureus; above 200 µM with Pseudomonas aeruginosa. The same compound gave an IC50 in the experiment on NIH3T3 above 200 µM.
Turning to `Oc1ccccc1-c1nc2ccccc2[nH]1`, the EC50 in experiment [1] was above 200 µM; in [2], above 200 µM; in experiment [4], 122 µM. Moreover, the MIC with Bacillus cereus was above 200 µM; in experiment [3], above 200 µM; against Escherichia coli, 25 µM (≈ 5.26 µg/mL); in the experiment on Staphylococcus aureus it was above 200 µM; with Pseudomonas aeruginosa, above 200 µM. This compound displayed an IC50 in the experiment with NIH3T3 above 200 µM. In the experiment on Escherichia coli, this compound registered an MBC of 100 µM (≈ 21 µg/mL).
Consider `COc1ccc(-c2nc3cc(OC)ccc3[nH]2)c(OC)c1`, for which the EC50 in [1], in experiment [2] and in experiment [4] was above 200 µM each time. The MIC was above 200 µM in the experiment with Bacillus cereus; 100 µM (≈ 28.4 µg/mL) in [3]; above 200 µM in the experiment with Escherichia coli; 6.25 µM (≈ 1.78 µg/mL) against Staphylococcus aureus; above 200 µM with Pseudomonas aeruginosa. Also, in the experiment on NIH3T3, the IC50 was above 200 µM. Also, the MBC in experiment [3] is 200 µM (≈ 56.9 µg/mL); against Staphylococcus aureus, 50 µM (≈ 14.2 µg/mL).
As to `O=C(O)c1cn(C2CC2)c2cc(N3CCNCC3)c(F)cc2c1=O` [CIPROFLOXACIN], the MBC against Bacillus cereus stood at 0.39 µM (≈ 0.129 µg/mL); in experiment [3] it was 0.39 µM (≈ 0.129 µg/mL); in the experiment on Escherichia coli, 0.39 µM (≈ 0.129 µg/mL); with Staphylococcus aureus, 0.39 µM (≈ 0.129 µg/mL); in the experiment on Pseudomonas aeruginosa, 0.78 µM (≈ 0.258 µg/mL). For the same compound, the MIC worked out at 0.39 µM (≈ 0.129 µg/mL) in the experiment on Bacillus cereus; 0.39 µM (≈ 0.129 µg/mL) in experiment [3]; 0.39 µM (≈ 0.129 µg/mL) in the experiment on Escherichia coli; 0.39 µM (≈ 0.129 µg/mL) against Staphylococcus aureus; 0.78 µM (≈ 0.258 µg/mL) in the experiment with Pseudomonas aeruginosa. The IC50 in the experiment with NIH3T3 is above 200 µM.
With `Oc1ccc(-c2nc3ccccc3[nH]2)cc1`, the EC50 in [1], in [2] and in experiment [4] was above 200 µM in each case. In addition, the MIC is above 200 µM against Bacillus cereus; above 200 µM in [3]; 25 µM (≈ 5.26 µg/mL) in the experiment with Escherichia coli; 12.5 µM (≈ 2.63 µg/mL) with Staphylococcus aureus; above 200 µM in the experiment on Pseudomonas aeruginosa. Also, the IC50 with NIH3T3 is above 200 µM. Also, the MBC against Escherichia coli is 100 µM (≈ 21 µg/mL); against Staphylococcus aureus, 50 µM (≈ 10.5 µg/mL).
In the case of `COc1ccc(-c2nc3ccccc3[nH]2)cc1`, the EC50 in experiment [1], in [2] and in [4] was above 200 µM throughout. Besides, the MBC was determined as 100 µM (≈ 22.4 µg/mL) in the experiment on Bacillus cereus, 100 µM (≈ 22.4 µg/mL) in experiment [3], 50 µM (≈ 11.2 µg/mL) against Escherichia coli and 1.56 µM (≈ 0.35 µg/mL) in the experiment with Staphylococcus aureus. The MIC was 50 µM (≈ 11.2 µg/mL) against Bacillus cereus; 100 µM (≈ 22.4 µg/mL) in experiment [3]; 12.5 µM (≈ 2.8 µg/mL) against Escherichia coli; 1.56 µM (≈ 0.35 µg/mL) in the experiment with Staphylococcus aureus; above 200 µM with Pseudomonas aeruginosa. Also, the 50% inhibitory concentration (IC50) in the experiment on NIH3T3 was above 200 µM.
On to `COc1ccc2[nH]c(-c3ccc(O)c(OC)c3)nc2c1`, for which the EC50 was 58 µM in experiment [1], above 200 µM in experiment [2] and above 200 µM in experiment [4]. Moreover, the MBC in the experiment on Bacillus cereus and against Staphylococcus aureus was 200 µM (≈ 54.1 µg/mL) in each case. Moreover, the MIC in the experiment on Bacillus cereus is 50 µM (≈ 13.5 µg/mL); in experiment [3], above 200 µM; with Escherichia coli it was above 200 µM; in the experiment on Staphylococcus aureus, 100 µM (≈ 27 µg/mL); in the experiment with Pseudomonas aeruginosa it was above 200 µM. The compound further came in with a 50% inhibitory concentration (IC50) in the experiment on NIH3T3 above 200 µM.
Turning to `COc1ccc2[nH]c(-c3ccc(OC)c(OC)c3)nc2c1`, the concentration for a half-maximal effect (EC50) in experiment [1], in experiment [2] and in experiment [4] was above 200 µM throughout. In addition, the results for the MBC (in the experiment with Bacillus cereus; in experiment [3]; in the experiment on Staphylococcus aureus) were 100 µM (≈ 28.4 µg/mL), above 200 µM and 200 µM (≈ 56.9 µg/mL), respectively. In addition, the MIC with Bacillus cereus is 25 µM (≈ 7.11 µg/mL); in experiment [3], 100 µM (≈ 28.4 µg/mL); in the experiment with Escherichia coli it was above 200 µM; against Staphylococcus aureus it was 50 µM (≈ 14.2 µg/mL); against Pseudomonas aeruginosa, above 200 µM. The compound also gave an IC50 with NIH3T3 above 200 µM.
Take `COc1cc(OC)cc(-c2nc3cc(OC)ccc3[nH]2)c1`: the EC50 in [1], in [2] and in experiment [4] was above 200 µM throughout. For the same compound, the MIC (against Bacillus cereus; in [3]; with Escherichia coli; in the experiment on Staphylococcus aureus; with Pseudomonas aeruginosa) was above 200 µM throughout. This compound gave an IC50 in the experiment on NIH3T3 above 200 µM.
Take `c1ccc(-c2nc3ccccc3[nH]2)cc1`: the EC50 in experiment [1], in experiment [2] and in experiment [4] was above 200 µM throughout. Besides, the MIC in the experiment on Bacillus cereus was above 200 µM; in [3], above 200 µM; against Escherichia coli, 6.25 µM (≈ 1.21 µg/mL); against Staphylococcus aureus, 100 µM (≈ 19.4 µg/mL); in the experiment on Pseudomonas aeruginosa it was above 200 µM. The IC50 in the experiment on NIH3T3 is above 200 µM. In addition, the MBC against Escherichia coli is 100 µM (≈ 19.4 µg/mL); against Staphylococcus aureus it was above 200 µM.

For the origin of these results see ChEMBL document CHEMBL2396641, “Synthesis, antioxidant, and antimicrobial evaluation of some 2-arylbenzimidazole derivatives” (Bioorg Med Chem Lett, 2013).
